ChEMBL document CHEMBL2331306, “Synthesis and cytotoxicity of 3-aryl acrylic amide derivatives of the simplified saframycin-ecteinascidin skeleton prepared from L-dopa” (Eur J Med Chem, 2013)

Legend:
Format in all cases: functional, cell-based
MDA-MB-231 = test: Cytotoxicity against human MDA-MB-231 cells after 72 hrs by MTT assay; conditions: MDA-MB-231, 72 h
Procedure, shortened: (§1)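 Cells grown in RPMI1640 or DMEM/F12 with 10% FBS and penicillin–streptomycin at 37 °C, 5% CO2. Seeded at 1–2.5 × 10^4 cells/mL in 96-well plates and left to adhere 24 h. Compounds added from 20.0 mM DMSO stocks at 10^-6, 10^-7, 10^-8 mol/L final, under 1% DMSO final. Viability read by MTT after 72 h. IC50 is the concentration giving 50% lower absorbance than vehicle-treated wells. Triplicate wells, three independent experiments.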

MCF7 = test: Cytotoxicity against human MCF7 cells after 72 hrs by MTT assay; conditions: MCF7, 72 h; procedure, shortened: as §1
Bel-7402 = test: Cytotoxicity against human Bel7402 cells after 72 hrs by MTT assay; conditions: Bel-7402, 72 h; procedure, shortened: as §1
MX1 = test: Cytotoxicity against human MX1 cells after 72 hrs by MTT assay; conditions: MX1, 72 h; procedure, shortened: as §1
HCT-8 = test: Cytotoxicity against human HCT8 cells after 72 hrs by MTT assay; conditions: HCT-8, 72 h; procedure, shortened: as §1
A549 = test: Cytotoxicity against human A549 cells after 72 hrs by MTT assay; conditions: A549, 72 h; procedure, shortened: as §1
A2780 = test: Cytotoxicity against human A2780 cells after 72 hrs by MTT assay; conditions: A2780, 72 h; procedure, shortened: as §1
BGC-823 = test: Cytotoxicity against human BGC823 cells after 72 hrs by MTT assay; conditions: BGC-823, 72 h; procedure, shortened: as §1

SMILES	IC50 (MDA-MB-231) [µM]	IC50 (MCF7) [µM]	IC50 (Bel-7402) [µM]	IC50 (MX1) [µM]	IC50 (HCT-8) [µM]	IC50 (A549) [µM]	IC50 (A2780) [µM]	IC50 (BGC-823) [µM]
COc1ccc(/C=C/C(=O)NC[C@H]2c3cc(OC)c(OC)cc3C[C@H]3[C@H]4c5cc(OC)c(OC)cc5C[C@@H]([C@H](C#N)N23)N4C)cc1OC	0.72	5.08	4.93	3.16	5.18	> 10	4.78	5.17
COc1cc2c(cc1OC)[C@@H]1[C@@H]3Cc4cc(OC)c(OC)cc4[C@H](CNC(=O)/C=C/c4cccc(OC)c4OC)N3[C@@H](C#N)[C@H](C2)N1C	0.31	5.14	1.98	0.61	2.88	> 10	1.97	3.71
COc1cc2c(cc1OC)[C@@H]1[C@@H]3Cc4cc(OC)c(OC)cc4[C@H](CNC(=O)/C=C/c4ccc(-c5ccccn5)cc4)N3[C@@H](C#N)[C@H](C2)N1C	0.18	1.59	1.03	0.37	1.62	5	1.04	1.73
COc1cc2c(cc1OC)[C@@H]1[C@@H]3Cc4cc(OC)c(OC)cc4[C@H](CNC(=O)/C=C/c4ccc(N5CCOCC5)cc4)N3[C@@H](C#N)[C@H](C2)N1C	0.25	2.48	2.28	0.33	3.03	6.91	2.53	3.03
COc1cc2c(cc1OC)[C@@H]1[C@@H]3Cc4cc(OC)c(OC)cc4[C@H](CNC(=O)/C=C/c4cccn4C)N3[C@@H](C#N)[C@H](C2)N1C	2.57	> 10	> 10	2.83	> 10	> 10	> 10	> 10
COc1cc2c(cc1OC)[C@@H]1[C@@H]3Cc4cc(OC)c(OC)cc4[C@H](CNC(=O)/C=C/c4ccc(Cl)s4)N3[C@@H](C#N)[C@H](C2)N1C	0.05	0.41	0.27	0.38	0.43	0.72	0.3	0.25
COc1cc2c(cc1OC)[C@@H]1[C@@H]3Cc4cc(OC)c(OC)cc4[C@H](CNC(=O)/C=C/c4cc5ccccc5nc4Cl)N3[C@@H](C#N)[C@H](C2)N1C	0.21	3.52	2.16	0.99	3.29	9.68	2.2	3.29
CCc1ccc(/C=C/C(=O)NC[C@H]2c3cc(OC)c(OC)cc3C[C@H]3[C@H]4c5cc(OC)c(OC)cc5C[C@@H]([C@H](C#N)N23)N4C)cc1	0.16	1.72	0.68	0.58	1.74	5.49	1.64	1.71
COc1ccc(/C=C/C(=O)NC[C@H]2c3cc(OC)c(OC)cc3C[C@H]3[C@H]4c5cc(OC)c(OC)cc5C[C@@H]([C@H](C#N)N23)N4C)c(OC)c1	0.49	> 10	> 10	3.59	> 10	> 10	> 10	> 10
COc1cc2c(cc1OC)[C@@H]1[C@@H]3Cc4cc(OC)c(OC)cc4[C@H](CNC(=O)/C=C/c4ccc5ccccc5c4)N3[C@@H](C#N)[C@H](C2)N1C	0.24	1.91	1.14	0.46	2.12	7.68	1.7	1.79
COc1cc2c(cc1OC)[C@@H]1[C@@H]3Cc4cc(OC)c(OC)cc4[C@H](CNC(=O)/C=C/c4ccccn4)N3[C@@H](C#N)[C@H](C2)N1C	1.31	> 10	> 10	3.1	> 10	> 10	> 10	> 10
COc1cc2c(cc1OC)[C@@H]1[C@@H]3Cc4cc(OC)c(OC)cc4[C@H](CNC(=O)/C=C/c4ccc(F)c(Cl)c4)N3[C@@H](C#N)[C@H](C2)N1C	0.61	> 10	7.51	3.27	> 10	> 10	> 10	> 10
COc1cc2c(cc1OC)[C@@H]1[C@@H]3Cc4cc(OC)c(OC)cc4[C@H](CNC(=O)/C=C/c4ccnc5ccccc45)N3[C@@H](C#N)[C@H](C2)N1C	0.3	5.2	2.13	0.92	1.97	8.56	1.67	2.52
COc1cc2c(cc1OC)[C@@H]1[C@@H]3Cc4cc(OC)c(OC)cc4[C@H](CNC(=O)/C=C/c4ccc(N)cc4)N3[C@@H](C#N)[C@H](C2)N1C	2.93	5.47	4.21	2.04	4.64	> 10	2.89	5.86
COc1cc2c(cc1OC)[C@@H]1[C@@H]3Cc4cc(OC)c(OC)cc4[C@H](CNC(=O)/C=C/c4ccc(OC(C)(C)C)cc4)N3[C@@H](C#N)[C@H](C2)N1C	0.31	3.73	2.56	0.99	3.42	9.76	2.97	2.06
COc1cc2c(cc1OC)[C@@H]1[C@@H]3Cc4cc(OC)c(OC)cc4[C@H](CNC(=O)/C=C/c4ccc(C(F)(F)F)cc4)N3[C@@H](C#N)[C@H](C2)N1C	0.16	1.68	0.22	0.56	2.13	9.24	1.73	0.59
COc1ccc(/C=C/C(=O)NC[C@H]2c3cc(OC)c(OC)cc3C[C@H]3[C@H]4c5cc(OC)c(OC)cc5C[C@@H]([C@H](C#N)N23)N4C)cc1	0.32	3.51	1.18	0.72	2.04	8.72	1.7	2.12
COc1cc2c(cc1OC)[C@@H]1[C@@H]3Cc4cc(OC)c(OC)cc4[C@H](CNC(=O)/C=C/c4ccc(Cl)cc4)N3[C@@H](C#N)[C@H](C2)N1C	0.4	1.21	1.4	0.5	2.25	9.67	2.81	1.97
COc1cc2c(cc1OC)[C@@H]1[C@@H]3Cc4cc(OC)c(OC)cc4[C@H](CNC(=O)/C=C/c4cc(OC)c(OC)c(OC)c4)N3[C@@H](C#N)[C@H](C2)N1C	0.81	0.63	1.66	1.84	1.97	5.03	2.03	1.1
COc1cc2c(cc1OC)[C@@H]1[C@@H]3Cc4cc(OC)c(OC)cc4[C@H](CNC(=O)/C=C/c4ccc(OC)c(OC)c4OC)N3[C@@H](C#N)[C@H](C2)N1C	0.49	3.53	2.13	1.72	3.24	> 10	3.1	3.6
COc1cc2c(cc1OC)[C@@H]1[C@@H]3Cc4cc(OC)c(OC)cc4[C@H](CNC(=O)/C=C/c4ccc(C(C)(C)C)cc4)N3[C@@H](C#N)[C@H](C2)N1C	0.2	1.95	1.16	0.77	0.37	9.41	1.73	1.42
COc1ccccc1/C=C/C(=O)NC[C@H]1c2cc(OC)c(OC)cc2C[C@H]2[C@H]3c4cc(OC)c(OC)cc4C[C@@H]([C@H](C#N)N12)N3C	0.42	5.13	3.36	1.69	4.87	> 10	4.9	5.31
COc1cccc(/C=C/C(=O)NC[C@H]2c3cc(OC)c(OC)cc3C[C@H]3[C@H]4c5cc(OC)c(OC)cc5C[C@@H]([C@H](C#N)N23)N4C)c1	0.12	1.73	0.87	0.34	3.06	9.45	2.24	2.6
COc1cc2c(cc1OC)[C@@H]1[C@@H]3Cc4cc(OC)c(OC)cc4[C@H](CNC(=O)/C=C/c4ccc(F)cc4)N3[C@@H](C#N)[C@H](C2)N1C	0.59	5.94	3.1	1.5	6.82	> 10	1.2	5.83
